From ChEMBL document CHEMBL1141691, “Synthesis and antibacterial activity of the C-7 side chain of 3-aminoquinazolinediones” (Bioorg Med Chem Lett, 2008)
pIC50: −log10 of the molar value. Values after ≈ are worked out from the molar mass of the structure shown.

What was measured:
[1] = Inhibition of Escherichia coli DNA gyrase
[2] = test system: Staphylococcus aureus; test: Antibacterial activity against Staphylococcus aureus 29213 by microbroth dilution susceptibility assay; assay type: functional
Summary of the method: (§1)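 MIC determined by standard broth microdilution following CLSI (formerly NCCLS) guidelines. Value is the lowest concentration inhibiting bacterial growth.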

[3] = test system: Enterococcus faecalis; test: Antibacterial activity against Enterococcus faecalis MGH-2 by microbroth dilution susceptibility assay; assay type: functional; summary of the method: as §1
[4] = test system: Escherichia coli; test: Antibacterial activity against wild-type Escherichia coli MC4100 by microbroth dilution susceptibility assay; assay type: functional; summary of the method: as §1
[5] = test system: Streptococcus pyogenes; test: Antibacterial activity against Streptococcus pyogenes C203 by microbroth dilution susceptibility assay; assay type: functional; summary of the method: as §1
[6] = test system: Escherichia coli; test: Antibacterial activity against TolC knock-out Escherichia coli by microbroth dilution susceptibility assay; assay type: functional; summary of the method: as §1

| Compound | pIC50 [1] | MIC [2] [µg/mL] | MIC [3] [µg/mL] | MIC [4] [µg/mL] | MIC [5] [µg/mL] | MIC [6] [µg/mL] |
| --- | --- | --- | --- | --- | --- | --- |
| Cc1c(N2CCC(N)C2)c(F)cc2c(=O)n(N)c(=O)n(C3CC3)c12 (stereo unspecified) | 6.70 | 8 (≈ 24 µM) | 8 (≈ 24 µM) | 1 (≈ 3 µM) | 1 (≈ 3 µM) | 0.25 (≈ 0.75 µM) |
| Cc1c(N2CC[C@@H]([C@H](C)N)C2)c(F)cc2c(=O)n(N)c(=O)n(C3CC3)c12 | 6.70 | 0.13 (≈ 0.36 µM) | 0.06 (≈ 0.166 µM) | 0.5 (≈ 1.38 µM) | 0.015 (≈ 0.0415 µM) | 0.03 (≈ 0.083 µM) |
| Cc1c(N2CCC(CN)C2)c(F)cc2c(=O)n(N)c(=O)n(C3CC3)c12 (stereo unspecified) | 6.40 | 0.5 (≈ 1.44 µM) | 0.5 (≈ 1.44 µM) | 2 (≈ 5.76 µM) | 0.06 (≈ 0.173 µM) | 0.13 (≈ 0.374 µM) |
| Cc1c(N2CC[C@H]([C@H](C)N)C2)c(F)cc2c(=O)n(N)c(=O)n(C3CC3)c12 | 6.22 | 2 (≈ 5.53 µM) | 2 (≈ 5.53 µM) | 4 (≈ 11.1 µM) | 0.5 (≈ 1.38 µM) | 0.13 (≈ 0.36 µM) |
| CN[C@@H](C)[C@@H]1CCN(c2c(F)cc3c(=O)n(N)c(=O)n(C4CC4)c3c2C)C1 | 6.70 | 0.5 (≈ 1.33 µM) | 0.13 (≈ 0.346 µM) | 4 (≈ 10.7 µM) | 0.015 (≈ 0.04 µM) | 0.03 (≈ 0.0799 µM) |
| Cc1c(N2CCC(C(C)N)C2)c(F)cc2c(=O)n(N)c(=O)n(C3CC3)c12 (stereo unspecified) | 6.22 | 0.5 (≈ 1.38 µM) | 1 (≈ 2.77 µM) | 4 (≈ 11.1 µM) | 0.03 (≈ 0.083 µM) | 0.25 (≈ 0.692 µM) |
| CCN[C@@H](C)[C@@H]1CCN(c2c(F)cc3c(=O)n(N)c(=O)n(C4CC4)c3c2C)C1 | 6.05 | 0.5 (≈ 1.28 µM) | 0.25 (≈ 0.642 µM) | 8 (≈ 20.5 µM) | 0.13 (≈ 0.334 µM) | 0.13 (≈ 0.334 µM) |
| Cc1c(N2CC[C@H]([C@@H](C)N)C2)c(F)cc2c(=O)n(N)c(=O)n(C3CC3)c12 | 6.10 | 1 (≈ 2.77 µM) | 0.25 (≈ 0.692 µM) | 2 (≈ 5.53 µM) | 0.25 (≈ 0.692 µM) | 0.13 (≈ 0.36 µM) |
| Cc1c(N2CCC(C(C)(C)N)C2)c(F)cc2c(=O)n(N)c(=O)n(C3CC3)c12 (stereo unspecified) | 5.80 | 1 (≈ 2.66 µM) | 2 (≈ 5.33 µM) | 16 (≈ 42.6 µM) | 0.125 (≈ 0.333 µM) | 0.25 (≈ 0.666 µM) |
| Cc1c(N2CCC(C3(N)CC3)C2)c(F)cc2c(=O)n(N)c(=O)n(C3CC3)c12 (stereo unspecified) | 6.10 | 0.25 (≈ 0.669 µM) | 0.13 (≈ 0.348 µM) | 2 (≈ 5.36 µM) | 0.03 (≈ 0.0803 µM) | 0.03 (≈ 0.0803 µM) |
| Cc1c(N2CCC(C(N)c3ccccc3)C2)c(F)cc2c(=O)n(N)c(=O)n(C3CC3)c12 (stereo unspecified) | 6.59 | 0.13 (≈ 0.307 µM) | 0.25 (≈ 0.59 µM) | 4 (≈ 9.45 µM) | 0.03 (≈ 0.0708 µM) | 0.06 (≈ 0.142 µM) |
| Cc1c(N2CCCCC2)c(F)cc2c(=O)n(N)c(=O)n(C3CC3)c12 | 5.20 | 4 (≈ 12 µM) | 4 (≈ 12 µM) | > 64 | 4 (≈ 12 µM) | 0.25 (≈ 0.752 µM) |
| Cc1c(N2CCNCC2)c(F)cc2c(=O)n(N)c(=O)n(C3CC3)c12 | 5.51 | 32 (≈ 96 µM) | 32 (≈ 96 µM) | 4 (≈ 12 µM) | 4 (≈ 12 µM) | 1 (≈ 3 µM) |
| Cc1c(N2CCCC2)c(F)cc2c(=O)n(N)c(=O)n(C3CC3)c12 | 5.72 | 1 (≈ 3.14 µM) | 2 (≈ 6.28 µM) | 16 (≈ 50.3 µM) | 1 (≈ 3.14 µM) | 0.13 (≈ 0.408 µM) |
| Cc1c(N2CC[C@@H]([C@@H](C)N)C2)c(F)cc2c(=O)n(N)c(=O)n(C3CC3)c12 | 6.52 | 0.5 (≈ 1.38 µM) | 0.5 (≈ 1.38 µM) | 2 (≈ 5.53 µM) | 0.06 (≈ 0.166 µM) | 0.13 (≈ 0.36 µM) |
| CCC(N)C1CCN(c2c(F)cc3c(=O)n(N)c(=O)n(C4CC4)c3c2C)C1 (stereo unspecified) | 6.40 | 0.5 (≈ 1.33 µM) | 0.25 (≈ 0.666 µM) | 8 (≈ 21.3 µM) | 0.03 (≈ 0.0799 µM) | 0.13 (≈ 0.346 µM) |
| Cc1c(N2CCC(CCN)C2)c(F)cc2c(=O)n(N)c(=O)n(C3CC3)c12 (stereo unspecified) | 5.92 | 4 (≈ 11.1 µM) | 4 (≈ 11.1 µM) | 16 (≈ 44.3 µM) | 0.125 (≈ 0.346 µM) | 0.5 (≈ 1.38 µM) |
| Cc1c(N2CCC2)c(F)cc2c(=O)n(N)c(=O)n(C3CC3)c12 | 4.90 | 32 (≈ 105 µM) | 64 (≈ 210 µM) | > 64 | 64 (≈ 210 µM) | 2 (≈ 6.57 µM) |
| O=C(O)c1cn(C2CC2)c2cc(N3CCNCC3)c(F)cc2c1=O [CIPROFLOXACIN] | – | 0.5 (≈ 1.51 µM) | 0.4 (≈ 1.21 µM) | – | 2 (≈ 6.04 µM) | – |
